Several values for one entry are separate records, joined by “and”; a condition that tells them apart may be missing. Identical values can stand only once.
What was measured:
[1] = target: T1, OATP1B1 (Homo sapiens, UniProt Q9Y6L6); type: cell-based; settings: for Transport rate in OATP1B1-transfected cells without rifampin: in 15 min, HEK293
T1 sequence (Q9Y6L6 1-691): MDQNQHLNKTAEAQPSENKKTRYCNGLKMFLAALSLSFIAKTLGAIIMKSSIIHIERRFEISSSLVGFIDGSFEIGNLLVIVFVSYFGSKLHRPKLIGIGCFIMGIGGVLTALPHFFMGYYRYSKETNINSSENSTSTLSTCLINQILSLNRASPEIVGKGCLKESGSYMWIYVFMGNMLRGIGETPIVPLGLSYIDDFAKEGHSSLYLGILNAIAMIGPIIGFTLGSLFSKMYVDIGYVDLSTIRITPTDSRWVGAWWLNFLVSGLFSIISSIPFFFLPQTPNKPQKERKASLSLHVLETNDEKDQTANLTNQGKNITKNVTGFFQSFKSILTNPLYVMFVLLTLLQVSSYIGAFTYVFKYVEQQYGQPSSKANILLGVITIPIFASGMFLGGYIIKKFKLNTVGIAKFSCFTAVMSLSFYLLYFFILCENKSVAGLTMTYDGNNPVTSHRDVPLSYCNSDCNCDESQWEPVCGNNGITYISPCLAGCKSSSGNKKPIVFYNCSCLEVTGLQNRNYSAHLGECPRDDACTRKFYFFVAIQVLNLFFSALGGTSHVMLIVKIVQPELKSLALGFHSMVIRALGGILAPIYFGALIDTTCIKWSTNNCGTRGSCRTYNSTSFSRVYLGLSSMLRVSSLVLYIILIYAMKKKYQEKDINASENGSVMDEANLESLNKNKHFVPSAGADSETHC

[2] = target: T2, Oatp1b2 (Mus musculus, UniProt Q9JJL3); type: cell-based; settings: for Transport rate in Oatp1b2-transfected cells without rifampin: in 15 min, HEK293
T2 sequence (Q9JJL3 1-689): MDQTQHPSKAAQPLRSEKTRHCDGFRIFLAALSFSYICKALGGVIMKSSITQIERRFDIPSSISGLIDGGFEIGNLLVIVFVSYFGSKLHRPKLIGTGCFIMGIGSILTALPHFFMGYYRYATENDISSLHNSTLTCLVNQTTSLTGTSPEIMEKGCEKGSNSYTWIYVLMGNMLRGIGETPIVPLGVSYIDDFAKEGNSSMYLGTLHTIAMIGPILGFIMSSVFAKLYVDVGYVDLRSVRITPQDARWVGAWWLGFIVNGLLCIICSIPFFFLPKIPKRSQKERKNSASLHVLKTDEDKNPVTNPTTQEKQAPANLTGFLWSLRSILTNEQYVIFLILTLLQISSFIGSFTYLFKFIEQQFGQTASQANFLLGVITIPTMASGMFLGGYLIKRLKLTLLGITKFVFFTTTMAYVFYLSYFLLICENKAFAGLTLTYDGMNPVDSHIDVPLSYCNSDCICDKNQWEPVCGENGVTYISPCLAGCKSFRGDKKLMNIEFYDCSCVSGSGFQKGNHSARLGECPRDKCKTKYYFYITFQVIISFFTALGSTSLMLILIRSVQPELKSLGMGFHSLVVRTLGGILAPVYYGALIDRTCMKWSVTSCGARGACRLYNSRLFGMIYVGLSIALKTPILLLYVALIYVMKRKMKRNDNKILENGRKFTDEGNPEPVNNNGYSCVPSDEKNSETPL

[3] = type: in vivo, mice; settings: for Effect of Oatp1b2-deficiency and/or rifampin pretreatment on plasma levels: mice, rifampin 20 mg/kg
Method in brief: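 Female DBA1/lacJ mice, knockout and age-matched wildtype, n=4 per group, fasted 3 h before and during the study. Rifampin was given i.v. 5 min before sorafenib gavage in Cremophor EL/ethanol (1:1) diluted 1:4 with water. Plasma was sampled at 0.25–7.5 h and liver at 7.5 h. Analytes were measured by LC-MS/MS. Liver was normalized to plasma; geometric means (95% CI) were compared by ANOVA.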

[4] = type: in vivo, human
[5] = oral sorafenib, humans; cited from earlier work
[6] = cited from earlier work
[7] = target: T1, OATP1B1; assay: Transcellular; type: cell-based; settings: rifampin 100 μM; SG 1 μM; MDCKII-OATP1B1
[8] = Adverse events and laboratory tests during the clinical study; type: in vivo, human; settings: patients on sorafenib; rifampin 600 mg x 2, midazolam 2.5 mg i.v.
Method in brief: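 Sorafenib-treated patients were at steady state (≥14 days on the same dose) with creatinine <1.25×ULN, bilirubin <1.25×ULN, aminotransferases <5×ULN and PT ≤1.5×ULN or INR <1.5 at entry. Rifampin was given fasting the day before and the day of sampling, 1 h before sorafenib. Sorafenib dose changes and CYP3A4-affecting comedication were barred. Adverse events were graded by CTCAE v4.03.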

[9] = test system: OATP1B1; settings: cited from earlier work
[10] = patients, with versus without rifampin
[11] = rifampin preincubation 30 μM (legend: 20 μM), SG 10 μM, 15 min
[12] = rifampin preincubation 30 μM, E2G 0.1 μM, 15-min incubation

## CNC(=O)c1cc(Oc2ccc(NC(=O)N(c3ccc(Cl)c(C(F)(F)F)c3)[C@@H]3O[C@H](C(=O)O)[C@@H](O)[C@H](O)[C@H]3O)cc2)ccn1 [SG, sorafenib‐β‐D‐glucuronide]
[1]; E2G 0.1 μM, SG 10 μM
  Transport rate in OATP1B1-transfected cells without rifampin: 57.46 pmol/mg protein
[2]; E2G 0.1 μM, SG 10 μM
  Transport rate in Oatp1b2-transfected cells without rifampin: 770.17 pmol/mg protein
[3]; Oatp1b2(-/-) versus wildtype mice, sorafenib 10 mg/kg oral
  Increase in SG AUC0-7.5h with Oatp1b2-deficiency: 8 fold
[3]; wildtype mice pretreated with rifampin 20 mg/kg, 7.5 h after sorafenib 10 mg/kg
  Reduction of liver-to-plasma ratio of SG: ~90%
[4]; humans
  Increase of SG levels by rifampin in humans: ~2 fold
[4]; [10]
  Mean metabolic ratio of SG to sorafenib during rifampin administration: significantly increased
[5]
  Detection of SG in feces: not detectable
[6]; 16 cancer patients, sorafenib 90 mg/m^2 oral, days 7, 13 and 21
  Mean steady-state (trough) concentration (Css): 954 ng/mL

## CNC(=O)c1cc(Oc2ccc(NC(=O)Nc3ccc(Cl)c(C(F)(F)F)c3)cc2)ccn1 [Sorafenib, sorafenib]
[3]; sorafenib 10 mg/kg oral
  Effect of Oatp1b2-deficiency and/or rifampin pretreatment on plasma levels: did not substantially affect
[5]
  Fraction of the dose eliminated as oxidative metabolites: less than 5%
  Fraction of the dose eliminated as sorafenib-β-D-glucuronide (SG): 15%
[6]; healthy male volunteers, single-dose sorafenib
  Influence of the CYP3A4 inhibitor ketoconazole on PK: no influence
[6]; oral sorafenib
  Variation in exposure between patients receiving the same therapeutic regimen: up to 90%
[6]; ref Nexavar package insert
  Decrease in systemic exposure with neomycin: more than 50%

## CNC(=O)c1cc(Oc2ccc(NC(=O)Nc3ccc(Cl)c(C(F)(F)F)c3)cc2)cc[n+]1[O-] [Sorafenib N-oxide, sorafenib‐N‐oxide]
[3]; sorafenib 10 mg/kg oral
  Effect of Oatp1b2-deficiency and/or rifampin pretreatment on plasma levels: did not substantially affect
[4]; [10]
  Extent of sorafenib-N-oxide formation between treatment cycles: not different

## C[C@]12CC[C@@H]3c4ccc(O)cc4CC[C@H]3[C@@H]1CC[C@@H]2O[C@@H]1O[C@H](C(=O)O)[C@@H](O)[C@H](O)[C@H]1O [E2G, estradiol‐17β‐D‐glucuronide]
[1]; E2G 0.1 μM, SG 10 μM
  Transport rate in OATP1B1-transfected cells without rifampin: 4.77 pmol/mg protein
[2]; E2G 0.1 μM, SG 10 μM
  Transport rate in Oatp1b2-transfected cells without rifampin: 26.73 pmol/mg protein

## CO[C@H]1/C=C/O[C@@]2(C)Oc3c(C)c(O)c4c(O)c(c(/C=N/N5CCN(C)CC5)c(O)c4c3C2=O)NC(=O)/C(C)=C\C=C\[C@H](C)[C@H](O)[C@@H](C)[C@@H](O)[C@@H](C)[C@H](OC(C)=O)[C@@H]1C [rifampin]
[1]; [11]
  Reduction of intracellular uptake of SG by OATP1B1: 92%
[1]; [12]
  Inhibition of E2G uptake by human OATP1B1: strongly inhibited
[2]; [11]
  Reduction of intracellular uptake of SG by Oatp1b2: 97%
[2]; [12]
  Inhibition of E2G uptake by mouse Oatp1b2: strongly inhibited
[7]
  Effect of rifampin on OATP1B1-mediated basal-to-apical translocation of SG: diminished
[8]
  Toxicities attributable to the drug during the clinical study: no toxicities were observed
[6]
  Plasma Cmax of unbound rifampin: ~1.3 μM and 1.1 mg/L
[9]
  Substrate-dependent variation in IC50 values for inhibition of OATP1B1: up to 12 fold

## COc1ccccc1Oc1c(NS(=O)(=O)c2ccc(C(C)(C)C)cc2)nc(-c2ncccn2)nc1OCCO [bosentan]
[6]; rifampin 600 mg once daily for 6.5 days
  Change in systemic exposure with extended rifampin exposure: –58%
[6]; rifampin 600 mg once daily, 1–2 doses
  Change in systemic exposure with acute rifampin exposure: +500%

## Cc1ncc2n1-c1ccc(Cl)cc1C(c1ccccc1F)=NC2 [midazolam]
[8]
  Toxicities attributable to the drug during the clinical study: no toxicities were observed
